Experimental data of several laboratories.
Protocols differ between the studies behind these lines.
Target: Serine/threonine-protein kinase haspin (HASPIN, Homo sapiens, UniProt Q8TF76)
Residues used in one study (Q8TF76 1-798): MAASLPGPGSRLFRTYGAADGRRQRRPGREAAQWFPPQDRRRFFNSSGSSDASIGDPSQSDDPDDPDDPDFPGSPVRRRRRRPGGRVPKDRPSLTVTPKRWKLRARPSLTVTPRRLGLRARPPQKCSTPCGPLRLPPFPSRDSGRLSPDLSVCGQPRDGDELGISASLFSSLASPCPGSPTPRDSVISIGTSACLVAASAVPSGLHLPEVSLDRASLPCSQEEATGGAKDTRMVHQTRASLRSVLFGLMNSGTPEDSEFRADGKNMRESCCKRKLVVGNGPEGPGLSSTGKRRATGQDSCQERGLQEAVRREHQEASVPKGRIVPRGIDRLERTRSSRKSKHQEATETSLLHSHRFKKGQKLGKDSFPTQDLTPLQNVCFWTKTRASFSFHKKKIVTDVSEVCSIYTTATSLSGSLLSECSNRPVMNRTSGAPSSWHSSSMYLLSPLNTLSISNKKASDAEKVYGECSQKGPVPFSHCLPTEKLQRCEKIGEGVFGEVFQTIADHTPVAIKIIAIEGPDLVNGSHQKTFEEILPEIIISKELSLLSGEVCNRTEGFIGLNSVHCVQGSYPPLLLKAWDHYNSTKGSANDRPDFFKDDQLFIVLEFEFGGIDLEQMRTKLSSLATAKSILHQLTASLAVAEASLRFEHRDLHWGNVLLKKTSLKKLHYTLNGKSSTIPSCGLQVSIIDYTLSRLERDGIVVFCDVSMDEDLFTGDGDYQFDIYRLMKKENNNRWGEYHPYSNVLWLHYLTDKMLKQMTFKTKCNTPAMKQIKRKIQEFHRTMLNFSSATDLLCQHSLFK

Compound	test	setting	remaining binding
N[C@@H]1CCN(c2nccc(-c3cnn4ncccc34)n2)C1	binding	1 µM	2.5%
O=C(NCCCN1CCOCC1)c1ccc(Nc2ncc(Cl)c(-c3ccc(Cl)s3)n2)cc1	binding, competition with immobilised ligand	1 µM	51%
CN(C)c1nccc(-c2cnn3ncccc23)n1	binding	1 µM	1.5%
NS(=O)(=O)c1cc(NC(=O)Cc2ccccc2)ccc1Oc1cccc(Cl)c1	cell-free assay, competition with immobilised ligand	1 µM	100%
F[C@@H]1CCN(c2nccc(-c3cnn4ncccc34)n2)C1	binding	1 µM	15%
O=C(NCCCN1CCOCC1)c1ccc(Nc2nccc(-c3cc4ccccc4s3)n2)cc1	binding, competition with immobilised ligand	1 µM	80%
CN(CCCC(F)(F)F)c1nccc(-c2cnn3ncccc23)n1	binding	1 µM	11%
C[C@H](NC(=O)c1cnc2n1[C@](C)(Cc1ccc(C#N)cc1)C(=O)N2c1cc(Cl)c(F)c(Cl)c1)C(=O)NC1(c2ccccn2)CC1	cell-free assay, competition with immobilised ligand	1 µM	100%
COc1cnc(Nc2cccc(S(N)(=O)=O)c2)nc1N1CCN(c2ccccc2)C(=O)C1	binding, competition with immobilised ligand	1 µM	89%
O=C(Nc1c[nH]nc1C(=O)NC1CCNCC1)c1cc(F)cc(F)c1	binding, competition with immobilised ligand	1 µM	96%
CC(=O)N1CCC(c2ccc(C(=O)NC3=NCCN3)cc2C(F)(F)F)CC1	cell-free assay, competition with immobilised ligand	1 µM	78%
C=CC(=O)N1CCC(C(=O)NCC(=O)N2CCN(c3nc(-c4cnc(N)nc4C(F)F)nc(N4CCOCC4)n3)CC2)CC1	binding, competition with immobilised ligand	1 µM	75%
CNC(=O)[C@@H]1CC[C@@H](n2c(-c3ccc4cnccc4c3)nc3ccc(C(=O)NCc4cccc(C(N)=O)c4)cc32)C1	binding, competition with immobilised ligand	1 µM	99%
C[C@H](c1ccnc(Nc2nc3ccc(-c4cc(N(C)C)ncn4)cc3[nH]2)c1)N1CCN(C(=O)CC(F)(F)F)CC1	cell-free assay, competition with immobilised ligand	0.1 µM	100%
CN(C)c1ncc(F)c(-c2cnn3ncccc23)n1	binding	1 µM	37%
COc1ccc2cc(OCC3(C(=O)O)CN(C(=O)c4ccc(F)cc4)C3)ccc2c1	cell-free assay, competition with immobilised ligand	1 µM	100%
O=C(c1ccc(Nc2ncc(Cl)c(-c3cc4ccccc4s3)n2)cc1)N1CCC(N2CCCC2)CC1	binding, competition with immobilised ligand	1 µM	67%
COc1ncc2cc3ccccc3nc2c1C#N	cell-free assay, competition with immobilised ligand	5 µM	51%
Cc1cc(NC(=O)c2cccc(S(F)(F)(F)(F)F)c2)cc(-n2ccn3nc(-c4cccnc4)cc23)c1	cell-free assay, competition with immobilised ligand	1 µM	70.9%
C[C@H]1CCN(c2nccc(-c3cnn4ncccc34)n2)C1	binding	1 µM	2.1%
CCC(=O)N[C@@H]1CC[C@H](C(=O)N(C)c2ccc(-c3nc4ccccc4o3)cc2)C1	cell-free assay, competition with immobilised ligand	1 µM	100%
COc1ccnn2ncc(-c3ccnc(N(C)C)n3)c12	binding	1 µM	1.8%
